One may read the IC50 as the concentration that gives 50% inhibition. High values mean a need for much substance, low ones inhibition by little substance. Usually inhibition stands for the change of the read-out against control, counted positive when it falls.

Assay [1] addresses T1, Type-1 angiotensin II receptor (Bos taurus, UniProt P25104).
T1 sequence (P25104 whole entry): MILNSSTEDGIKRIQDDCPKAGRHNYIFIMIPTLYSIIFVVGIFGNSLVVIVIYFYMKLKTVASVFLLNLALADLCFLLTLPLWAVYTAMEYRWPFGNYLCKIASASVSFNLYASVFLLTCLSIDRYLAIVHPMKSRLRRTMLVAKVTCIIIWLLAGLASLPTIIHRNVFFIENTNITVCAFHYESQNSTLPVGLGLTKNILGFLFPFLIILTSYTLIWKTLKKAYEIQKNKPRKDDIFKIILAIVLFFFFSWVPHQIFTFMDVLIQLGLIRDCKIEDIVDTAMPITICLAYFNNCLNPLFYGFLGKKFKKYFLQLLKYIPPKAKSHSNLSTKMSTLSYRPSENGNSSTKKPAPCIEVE
The assay is described as follows: Inhibition of specific binding of [125 I ] Angiotensin-II (0.2 nM) to bovine adrenal cortex. In kind it is tissue-based.

The target in assay [2] is T2, Angiotensin II receptor (Rattus norvegicus) (UniProt P29089+P25095+P35351). Put plainly: Percent inhibition of the Angiotensin-II (0.1ug/kg, iv) induced pressor response after 3 hours of administration (1 mg/kg po) in rats. It is filed as functional, organism-based. Put shortly: (§1)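 Conscious male Sprague-Dawley rats dosed orally with test compound; pressor response to AII challenge (0.1 µg/kg iv) measured at 3 and 7 h after dosing and expressed as percent inhibition. Duplicate experiments, with n = 3 for some compounds; variation in % inhibition under 30%.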

For assay [3], the target named is T2, Angiotensin II receptor (Rattus norvegicus). Put plainly: Percent inhibition of the Angiotensin-II (0.1ug/kg, iv) induced pressor response after 7 hours of administration (1 mg/kg po) in rats. It is filed as functional, organism-based. The essentials:
as §1

The target is the same in assay [4]. The assay is described as follows: Percent inhibition of the Angiotensin-II (0.1micro g/kg, iv) induced pressor response after 7 hours of administration (3 mg/kg po) in rats. In kind it is functional, organism-based. The essentials:
as §1

Assay [5] has the same target. Put plainly: Percent inhibition of the Angiotensin-II (0.1ug/kg, iv) induced pressor response after 3 hours of administration (3 mg/kg po) in rats. In kind it is functional, organism-based. Put shortly:
as §1

In turn, `C=CCOc1nc2cccc(C(=O)OC)c2n1Cc1ccc(-c2ccccc2-c2nnn[nH]2)cc1` gave an IC50 in assay [1] of 850 nM.
On to `CCN(C)c1nc2cccc(C(=O)O)c2n1Cc1ccc(-c2ccccc2-c2nnn[nH]2)cc1`, for which, in assay [1], the half-maximal inhibitory concentration (IC50) is greater than 1000 nM.
The same measure, in the same setting: then `CCCCCc1nc2cccc(C(=O)O)c2n1Cc1ccc(-c2ccccc2-c2nnn[nH]2)cc1`, with 560 nM; and `CCSCc1nc2cccc(C(=O)O)c2n1Cc1ccc(-c2ccccc2-c2nnn[nH]2)cc1`, with 300 nM.
Regarding `CCSCc1nc2cccc(C(=O)O)c2n1Cc1ccc(-c2ccccc2-c2nn[nH]n2)cc1`, the values for the inhibition in assay [2] and in assay [3] were 68% and 57%, respectively.
Regarding `CCCSc1nc2cccc(C(=O)O)c2n1Cc1ccc(-c2ccccc2-c2nnn[nH]2)cc1`, the half-maximal inhibitory concentration (IC50) in assay [1] stood at 120 nM.
Consider `CCOCc1nc2cccc(C(=O)O)c2n1Cc1ccc(-c2ccccc2-c2nnn[nH]2)cc1`, for which the IC50 in assay [1] is 440 nM.
For the compound `COC(=O)c1cccc2nc(OCC(F)(F)F)n(Cc3ccc(-c4ccccc4-c4nn[nH]n4)cc3)c12`, the figures for the inhibition in assay [2] and in assay [3] were 36% and 9%, respectively.
For the compound `CCSc1nc2cccc(C(=O)O)c2n1Cc1ccc(-c2ccccc2-c2nn[nH]n2)cc1`, the inhibition was 87% in assay [2], 97% in assay [4], 90% in assay [3] and 99% in assay [5].
For the compound `C=CCOc1nc2cccc(C(=O)OC)c2n1Cc1ccc(-c2ccccc2-c2nn[nH]n2)cc1`, the inhibition amounted to 14% in assay [2] and 12% in assay [3].
As for `CCc1nc2cccc(C(=O)O)c2n1Cc1ccc(-c2ccccc2-c2nnn[nH]2)cc1`, the half-inhibitory concentration (IC50) in assay [1] was determined as 46 nM.
As to `CC(C)Cc1nc2cccc(C(=O)O)c2n1Cc1ccc(-c2ccccc2-c2nn[nH]n2)cc1`, the inhibition in assay [2] was -9%; in assay [4] it was 29%; in assay [3], 13%; in assay [5], 29%.
As to `CCCOc1nc2cccc(C(=O)O)c2n1Cc1ccc(-c2ccccc2-c2nnn[nH]2)cc1`, the half-maximal inhibitory concentration (IC50) in assay [1] turned out to be 190 nM.
The same measure, in the same setting: the figure for `CNc1nc2cccc(C(=O)O)c2n1Cc1ccc(-c2ccccc2-c2nnn[nH]2)cc1` is 170 nM.
Regarding `CCOc1nc2cccc(C(=O)O)c2n1Cc1ccc(-c2ccccc2C(=O)O)cc1`, the inhibition in assay [2] was found to be 26%; in assay [4] it was 49%; in assay [3], 44%; in assay [5], 37%. The IC50 in assay [1] is 190 nM.
In assay [1], `CCCCc1nc(Cl)c(CO)n1Cc1ccc(-c2ccccc2-c2nn[nH]n2)cc1` [LOSARTAN POTASSIUM] yielded a 50% inhibitory concentration (IC50) of 150 nM.
For `CCCSc1nc2cccc(C(=O)O)c2n1Cc1ccc(-c2ccccc2-c2nn[nH]n2)cc1`, the inhibition in assay [2] was 100%; in assay [4], 76%; in assay [3] it was 100%; in assay [5] it was 88%.
The compound `CCNc1nc2cccc(C(=O)O)c2n1Cc1ccc(-c2ccccc2-c2nnn[nH]2)cc1` displayed an IC50 in assay [1] of 62 nM.
Same read-out and setting: then `O=C(O)c1cccc2nc(N3CCOCC3)n(Cc3ccc(-c4ccccc4-c4nnn[nH]4)cc3)c12`, with greater than 1000 nM; and `CC(C)c1nc2cccc(C(=O)O)c2n1Cc1ccc(-c2ccccc2-c2nnn[nH]2)cc1`, with 82 nM; and `CCCCOc1nc2cccc(C(=O)OC)c2n1Cc1ccc(-c2ccccc2-c2nnn[nH]2)cc1`, with greater than 1000 nM.
Consider `CCCNc1nc2cccc(C(=O)O)c2n1Cc1ccc(-c2ccccc2-c2nn[nH]n2)cc1`, for which the inhibition in assay [2] came out at 46%; in assay [4], 72%; in assay [3], 66%; in assay [5] it was 73%.
`CCSc1nc2cccc(C(=O)O)c2n1Cc1ccc(-c2ccccc2-c2nnn[nH]2)cc1` had an IC50 in assay [1] of 170 nM.
`CC(C)Cc1nc2cccc(C(=O)O)c2n1Cc1ccc(-c2ccccc2-c2nnn[nH]2)cc1` yielded a half-inhibitory concentration (IC50) in assay [1] of 3200 nM.
In the case of `CSc1nc2cccc(C(=O)O)c2n1Cc1ccc(-c2ccccc2-c2nn[nH]n2)cc1`, the inhibition in assay [2] turned out to be 100%; in assay [4], 95%; in assay [3], 81%; in assay [5], 100%.
`CC[S+]([O-])c1nc2cccc(C(=O)OC)c2n1Cc1ccc(-c2ccccc2-c2nn[nH]n2)cc1` (stereo not given) yielded an IC50 in assay [1] greater than 1000 nM.
As for `CCOc1nc2cccc(C(=O)OC)c2n1Cc1ccc(-c2ccccc2-c2nn[nH]n2)cc1`, the inhibition in assay [2] turned out to be 100%; in assay [4], 100%; in assay [3], 90%; in assay [5], 100%.
Turning to `Cc1nc2cccc(C(=O)O)c2n1Cc1ccc(-c2ccccc2-c2nnn[nH]2)cc1`, the half-inhibitory concentration (IC50) in assay [1] worked out at 190 nM.
In the case of `CSCCc1nc2cccc(C(=O)O)c2n1Cc1ccc(-c2ccccc2-c2nn[nH]n2)cc1`, the inhibition in assay [2] and in assay [3] was 10% in each case. Moreover, the IC50 in assay [1] amounted to 620 nM.
For `CC(C)c1nc2cccc(C(=O)O)c2n1Cc1ccc(-c2ccccc2-c2nn[nH]n2)cc1`, the inhibition in assay [4] stood at 38%; in assay [5], 61%.
Take `CCCCc1nc(Cl)c(CO)n1Cc1ccc(-c2ccccc2-c2nnn[nH]2)cc1`: the inhibition came to 21% in assay [2], 74% in assay [4], 34% in assay [3] and 62% in assay [5].
As for `CCSc1nc2cccc(C(=O)OC)c2n1Cc1ccc(-c2ccccc2-c2nn[nH]n2)cc1`, in assay [1], the IC50 was determined as 440 nM.
Still for that read-out and setting: then `CCCCNc1nc2cccc(C(=O)O)c2n1Cc1ccc(-c2ccccc2-c2nnn[nH]2)cc1`, with 650 nM; and `COc1nc2cccc(C(=O)O)c2n1Cc1ccc(-c2ccccc2-c2nnn[nH]2)cc1`, with 32 nM.
In the case of `CCCOc1nc2cccc(C(=O)O)c2n1Cc1ccc(-c2ccccc2-c2nn[nH]n2)cc1`, the inhibition in assay [2] came to 87%; in assay [4], 100%; in assay [3], 83%; in assay [5], 100%.
Compound `CCCNc1nc2cccc(C(=O)O)c2n1Cc1ccc(-c2ccccc2-c2nnn[nH]2)cc1` showed an IC50 in assay [1] of 39 nM.
With `CCCc1nc2cccc(C(=O)O)c2n1Cc1ccc(-c2ccccc2-c2nn[nH]n2)cc1`, the inhibition in assay [2] was 83%; in assay [4], 91%; in assay [3], 69%; in assay [5], 90%. In assay [1], this compound had an IC50 of 170 nM.
Consider `CCCOc1nc2cccc(C(=O)OCC)c2n1Cc1ccc(-c2ccccc2-c2nnn[nH]2)cc1`, for which, in assay [1], the 50% inhibitory concentration (IC50) turned out to be 1000 nM.
On to `COCCc1nc2cccc(C(=O)O)c2n1Cc1ccc(-c2ccccc2-c2nn[nH]n2)cc1`, for which the inhibition in assay [2] was determined as 13%; in assay [3] it was 3%. Also, the IC50 in assay [1] amounted to 580 nM.
Regarding `COc1nc2cccc(C(=O)O)c2n1Cc1ccc(-c2ccccc2-c2nn[nH]n2)cc1`, the inhibition in assay [2] was 97%; in assay [3], 80%.
As for `COC(=O)c1cccc2nc(OC)n(Cc3ccc(-c4ccccc4-c4nn[nH]n4)cc3)c12`, the inhibition in assay [2] was found to be 94%; in assay [3] it was 89%.
`O=C(O)c1cccc2nc(N3CCCCC3)n(Cc3ccc(-c4ccccc4-c4nnn[nH]4)cc3)c12`: the concentration for half-maximal inhibition (IC50) in assay [1] was greater than 1000 nM.
Same read-out and setting: then `COC(=O)c1cccc2nc(OC)n(Cc3ccc(-c4ccccc4-c4nnn[nH]4)cc3)c12`, with 490 nM.
Take `O=C(O)c1cccc2nc(C3CC3)n(Cc3ccc(-c4ccccc4-c4nn[nH]n4)cc3)c12`: the inhibition in assay [2] stood at 80%; in assay [4], 96%; in assay [3], 88%; in assay [5], 92%. Besides, the IC50 in assay [1] is 84 nM.
`CCOc1nc2cccc(C(=O)OC)c2n1Cc1ccc(-c2ccccc2-c2nnn[nH]2)cc1` had an IC50 in assay [1] of 66 nM.
For `CCC(C)c1nc2cccc(C(=O)O)c2n1Cc1ccc(-c2ccccc2-c2nn[nH]n2)cc1` (stereo not given), the inhibition in assay [2] is 6%; in assay [4], 18%; in assay [3], 0%; in assay [5], 15%.
Regarding `O=C(O)c1cccc2nc(OCC(F)(F)F)n(Cc3ccc(-c4ccccc4-c4nn[nH]n4)cc3)c12`, the inhibition in assay [2] amounted to 28%; in assay [3], 7%. For the same compound, the IC50 in assay [1] turned out to be 580 nM.
`CCC(C)c1nc2cccc(C(=O)O)c2n1Cc1ccc(-c2ccccc2-c2nnn[nH]2)cc1` (stereo not given) gave a concentration for half-maximal inhibition (IC50) in assay [1] of 3900 nM.
Regarding `CSCc1nc2cccc(C(=O)O)c2n1Cc1ccc(-c2ccccc2-c2nn[nH]n2)cc1`, the results for the inhibition in assay [2] and in assay [3] were 85% and 44%, respectively. The compound further came in with a 50% inhibitory concentration (IC50) in assay [1] of 150 nM.
The compound `CSc1nc2cccc(C(=O)O)c2n1Cc1ccc(-c2ccccc2-c2nnn[nH]2)cc1` displayed an IC50 in assay [1] of 120 nM.
With `CCCCc1nc2cccc(C(=O)O)c2n1Cc1ccc(-c2ccccc2-c2nnn[nH]2)cc1`, the IC50 in assay [1] worked out at 550 nM.
As to `COCc1nc2cccc(C(=O)O)c2n1Cc1ccc(-c2ccccc2-c2nn[nH]n2)cc1`, the inhibition was found to be 47% in assay [2] and 33% in assay [3]. This compound displayed an IC50 in assay [1] of 250 nM.
`COC(=O)c1cccc2nc(OCC(F)(F)F)n(Cc3ccc(-c4ccccc4-c4nnn[nH]4)cc3)c12` registered an IC50 in assay [1] greater than 1000 nM.
Turning to `CCOCc1nc2cccc(C(=O)O)c2n1Cc1ccc(-c2ccccc2-c2nn[nH]n2)cc1`, the inhibition in assay [2] came to 63%; in assay [3], 29%.

The values above are taken from ChEMBL document CHEMBL1126750, “Nonpeptide angiotensin II receptor antagonists. Synthesis and biological activity of benzimidazolecarboxylic acids” (J Med Chem, 1993).
